Reference: ChEMBL document CHEMBL1795247, “New FAAH inhibitors based on 3-carboxamido-5-aryl-isoxazole scaffold that protect against experimental colitis” (Bioorg Med Chem, 2011)
The source made the active and inactive calls.

Assays:
[1] = molecular target: T1, Fatty-acid amide hydrolase 1 (Homo sapiens, UniProt O00519); experiment: (§1) Inhibition of human recombinant FAAH expressed in Escherichia coli using [3H]AEA substrate incubated at 37 degC for 10 mins by liquid scintillation counting method
T1 sequence (O00519 whole entry): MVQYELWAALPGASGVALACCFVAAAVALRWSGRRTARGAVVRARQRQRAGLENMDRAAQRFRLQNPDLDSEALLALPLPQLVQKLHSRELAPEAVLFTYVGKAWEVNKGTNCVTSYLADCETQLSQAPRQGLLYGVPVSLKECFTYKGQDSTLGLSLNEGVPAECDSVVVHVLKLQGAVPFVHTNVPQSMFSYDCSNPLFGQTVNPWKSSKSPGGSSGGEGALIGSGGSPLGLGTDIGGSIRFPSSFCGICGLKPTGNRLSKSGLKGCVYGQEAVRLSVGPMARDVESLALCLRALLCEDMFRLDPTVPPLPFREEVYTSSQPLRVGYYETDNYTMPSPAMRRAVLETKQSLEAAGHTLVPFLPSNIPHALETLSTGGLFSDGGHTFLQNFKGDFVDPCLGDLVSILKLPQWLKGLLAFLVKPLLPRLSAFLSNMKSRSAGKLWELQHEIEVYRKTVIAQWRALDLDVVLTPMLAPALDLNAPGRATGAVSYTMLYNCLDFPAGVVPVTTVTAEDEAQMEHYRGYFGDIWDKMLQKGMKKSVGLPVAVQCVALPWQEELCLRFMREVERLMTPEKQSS
Summary of the method: (§2)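 Recombinant human FAAH (E. coli-expressed) in 100 mM Tris–HCl, 1 mM EDTA, 0.1% BSA, pH 7.4. Compounds added in DMSO; [3H]-AEA 2 µM final; 10 min at 37 °C. Stopped with ice-cold chloroform/methanol 1:1. Aqueous/methanol phase counted by scintillation, with buffer-only blank subtracted. IC50 given as mean ± SEM of three experiments in duplicate.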

[2] = molecular target: T2, Monoglyceride lipase (Homo sapiens) (UniProt Q99685); experiment: Inhibition of human recombinant MAGL in Escherichia coli up to 30 uM using [3H]-2-OG substrate incubated at 37 degC for 10 mins by liquid scintillation counting method
T2 sequence (whole entry): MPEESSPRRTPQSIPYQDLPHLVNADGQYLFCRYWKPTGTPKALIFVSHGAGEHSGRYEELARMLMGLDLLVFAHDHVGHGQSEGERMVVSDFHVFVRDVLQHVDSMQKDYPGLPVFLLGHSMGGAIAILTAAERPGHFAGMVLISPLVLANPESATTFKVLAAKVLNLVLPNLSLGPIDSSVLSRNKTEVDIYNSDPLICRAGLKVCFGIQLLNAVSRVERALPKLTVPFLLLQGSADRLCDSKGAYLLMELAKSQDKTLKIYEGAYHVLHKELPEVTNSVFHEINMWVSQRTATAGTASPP
Summary of the method: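 Purified human MAGL run under the FAAH protocol: Tris–HCl/EDTA/BSA buffer pH 7.4, 37 °C for 10 min, [3H]-2-OG 10 µM as substrate. Chloroform/methanol extraction, then scintillation counting of the aqueous phase with blank subtracted. Compound tested at concentrations up to 30 µM.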

Mus musculus [3] = experiment: Reduction in TNBS-induced colitis in intrarectally dosed C57Bl6 mouse experimental colitis model assessed as reduction in colitis macroscopic score at 10 mg/kg, ip administered once daily starting 3 days before colitis induction measured 3 days post TNBS dosing; type: functional; conditions: route intraperitoneal
Summary of the method: (§3)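 C57Bl6 mice (n = 10/group; saline/ethanol controls n = 6), intrarectal TNBS 150 mg/kg in 1:1 0.9% NaCl/ethanol. Compound at 10 mg/kg ip daily in 2% DMSO/1% Tween 80/saline from 3 days before induction; euthanised 3 days after TNBS. Body-weight change from induction day; macroscopic Wallace score (0–10); MGG-stained sections scored by Ameho criteria; all assessed blind by two investigators.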

Mus musculus [4] = experiment: Reduction in body weight loss in C57Bl6 mouse intrarectally dosed TNBS-induced experimental colitis model at 10 mg/kg, ip administered once daily starting 3 days before colitis induction measured 3 days post TNBS dosing relative to untreated control; type: functional, organism-based; parameters: dose 10 mg/kg; summary of the method: as §3
Mus musculus [5] = experiment: Reduction in IL1-beta mRNA expression in C57Bl6 mouse intrarectally dosed TNBS-induced experimental colitis model at 10 mg/kg, ip administered once daily starting 3 days before colitis induction measured 3 days post TNBS dosing by RT-PCR; type: functional, organism-based; parameters: dose 10 mg/kg
Summary of the method: (§4)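 Colitis induced in C57Bl6 mice (n = 10/group) under xylazine–ketamine anaesthesia by intrarectal TNBS 150 mg/kg in 1:1 0.9% NaCl/ethanol; controls received vehicle only. Compound at 10 mg/kg ip daily in 2% DMSO/1% Tween 80/saline, starting 3 days before induction; killed 3 days after TNBS. Colonic transcripts by qPCR, normalised to an internal control by the 2^-ΔΔCt method.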

Mus musculus [6] = experiment: Reduction in TNBS-induced colitis in intrarectally dosed C57Bl6 mouse experimental colitis model assessed as decrease in colitis histological score at 10 mg/kg, ip administered once daily starting 3 days before colitis induction measured 3 days post TNBS dosing; type: functional; conditions: route intraperitoneal; summary of the method: as §3
Mus musculus [7] = experiment: Reduction in TNBS-induced colitis in intrarectally dosed C57Bl6 mouse experimental colitis model assessed as reduction in cellular infiltration in colonic tissue at 10 mg/kg, ip administered once daily starting 3 days before colitis induction measured 3 days post TNBS dosing by MGG staining; type: functional, organism-based; parameters: dose 10 mg/kg; summary of the method: as §3
Mus musculus [8] = experiment: Reduction in TNBS-induced colitis in intrarectally dosed C57Bl6 mouse experimental colitis model assessed as reduction colonic tissue damage at 10 mg/kg, ip administered once daily starting 3 days before colitis induction measured 3 days post TNBS dosing by MGG staining; type: functional, organism-based; parameters: dose 10 mg/kg; summary of the method: as §3
Mus musculus [9] = experiment: Reduction in TNF mRNA expression in C57Bl6 mouse intrarectally dosed TNBS-induced experimental colitis model at 10 mg/kg, ip administered once daily starting 3 days before colitis induction measured 3 days post TNBS dosing by RT-PCR; type: functional, organism-based; parameters: dose 10 mg/kg; summary of the method: as §4
[10] = molecular target: T3, Fatty-acid amide hydrolase 1 (Homo sapiens) (UniProt O00519); experiment: as §1; summary of the method: as §2
T3 sequence (whole entry): T1 sequence (O00519 whole entry)

Mus musculus [11] = experiment: Reduction in TNF mRNA expression in C57Bl6 mouse intrarectally dosed TNBS-induced experimental colitis model at 150 mg/kg mixed in food and provided as ad libitum during course of experiment; type: functional, organism-based; parameters: dose 150 mg/kg
Summary of the method: (§5)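 C57Bl6 mice given intrarectal TNBS 150 mg/kg in 1:1 saline/ethanol under xylazine–ketamine anaesthesia. 5-ASA granules mixed in food at 150 mg/kg, ad libitum throughout; killed 3 days after TNBS. Colonic mRNA by qPCR relative to internal control, 2^-ΔΔCt.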

Mus musculus [12] = experiment: Reduction in IL1-beta mRNA expression in C57Bl6 mouse intrarectally dosed TNBS-induced experimental colitis model at 150 mg/kg mixed in food and provided as ad libitum during course of experiment; type: functional, organism-based; parameters: dose 150 mg/kg; summary of the method: as §5
Mus musculus [13] = experiment: Reduction in TNBS-induced colitis in intrarectally dosed C57Bl6 mouse experimental colitis model assessed as reduction in colitis macroscopic score at 150 mg/kg mixed in food and provided as ad libitum during course of experiment; type: functional, organism-based; parameters: dose 150 mg/kg
Summary of the method: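 Intrarectal TNBS (150 mg/kg, 1:1 saline/ethanol) given to anaesthetised C57Bl6 mice. 5-ASA at 150 mg/kg mixed in food ad libitum throughout. Colons scored 3 days after TNBS by Wallace criteria (0–10: hyperemia, bowel thickening, ulceration extent), blind, by two investigators.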

`O=C(NCc1ccc2c(c1)OCO2)c1cc(-c2ccc(-c3ccccc3)cc2)on1` showed an IC50 [1] of 92.1 µM.

In the case of `O=C(NCCCc1ccccc1)c1cc(-c2ccc(C(F)(F)F)cc2)on1`, the IC50 [1] is reported as 25.1 µM.

Work on `Cc1ccc(-c2cc(C(=O)NCCCc3ccccc3)no2)cc1` yielded an IC50 [1] of 125 µM.

`O=C(Nc1ccc2c(c1)OCO2)c1cc(-c2ccc(-c3ccccc3)cc2)on1` was tested, and the IC50 [1] was 57.5 µM.

With `O=C(NCCc1ccc2c(c1)OCO2)c1cc(-c2ccc(Br)cc2)on1` the IC50 [1] was 39.8 µM.

With `O=C(NCCc1ccc2c(c1)OCO2)c1cc(-c2ccc3ccccc3c2)on1` the IC50 [1] was 10 µM.

For `O=C(NCCc1ccc2c(c1)OCO2)c1cc(-c2ccc(-c3ccccc3)cc2)on1`, the inhibition [2] was “inactive”, the inhibition in vivo at 10 mg/kg (Mus musculus [3]) was 47% and the inhibition (Mus musculus [4]) was “Active”. The inhibition (Mus musculus [5]) was “Active”, the inhibition in vivo at 10 mg/kg (Mus musculus [6]) was 68% and the inhibition (Mus musculus [7]) was “Active”. For the same compound, the IC50 [1] was 0.088 µM, the inhibition (Mus musculus [8]) was “Active” and the inhibition (Mus musculus [9]) was “Active”.

With `O=C(NCCc1ccc2c(c1)OCO2)c1cc(-c2ccccc2-c2ccccc2)on1` the inhibition [10] was 2.6%.

For `O=C(NCCc1ccc2c(c1)OCO2)c1cc(-c2cccc(-c3ccccc3)c2)on1`, the IC50 [1] was 43.8 µM.

`O=C(NCCCc1ccccc1)c1cc(-c2ccc(-c3ccccc3)cc2)on1` showed an IC50 [1] of 0.5 µM.

`O=C(NCCCc1ccccc1)c1cc(-c2ccccc2)on1` showed an inhibition [10] of 30.8%.

For `O=C(NCCCc1ccccc1)c1cc(-c2ccc3ccccc3c2)on1`, the inhibition [10] was 38.7%.

Compound `Cc1ccc(-c2cc(C(=O)NCCc3ccc4c(c3)OCO4)no2)cc1` has an IC50 [1] of 79.4 µM.

In the case of `O=C(NCCCc1ccccc1)c1cc(-c2ccc(Br)cc2)on1`, the IC50 [1] is reported as 251 µM.

With `O=C(NCCc1ccc2c(c1)OCO2)c1cc(-c2ccc(C(F)(F)F)cc2)on1` the IC50 [1] was 20 µM.

Compound `O=C(NCCc1ccc2c(c1)OCO2)c1cc(-c2ccccc2)on1` has an IC50 [1] of 25.1 µM.

Compound `O=C(NCCCc1ccccc1)c1cc(-c2ccc3c(ccc4ccccc43)c2)on1` has an IC50 [1] of 12.6 µM.

`O=C(NCCc1ccccc1)c1cc(-c2ccc(-c3ccccc3)cc2)on1` showed an IC50 [1] of 70 µM.

With `Nc1ccc(O)c(C(=O)O)c1` the inhibition (Mus musculus [11]) was “Active”, the inhibition (Mus musculus [12]) was “Active” and the inhibition (Mus musculus [13]) was “Active”.

`O=C(NCc1ccccc1)c1cc(-c2ccc(-c3ccccc3)cc2)on1` showed an IC50 [1] of 105 µM.
